Reference: ChEMBL document CHEMBL1154674, “Synthesis and evaluation of three 18F-labeled aminophenylbenzothiazoles as amyloid imaging agents” (J Med Chem, 2009)

Key:
Type in all cases: ADME, organism-based, Macaca mulatta
[1] = Drug level in normal rhesus monkey thalamus assessed as standard uptake value at 96.3 MBq, iv after 75 mins by microPET; settings: in vivo, 1.25 h
[2] = Drug level in normal rhesus monkey thalamus assessed as standard uptake value at 96.3 MBq, iv after 155 mins by microPET; settings: in vivo
[3] = Drug level in normal rhesus monkey cerebellum assessed as standard uptake value at 96.3 MBq, iv after 4.5 mins by microPET; settings: in vivo, 0.075 h
Procedure, shortened: (§1)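 One normal rhesus monkey, each tracer given iv via the vena saphena (81.2, 96.3 or 109.4 MBq), with 1 day between tracer injections. Dynamic brain μPET over 180 min used frames of 5 × 60 s, 5 × 120 s, 9 × 300 s and 12 × 600 s. Images were reconstructed by filtered back projection with a RAMP filter. Regional time-activity curves were expressed as SUV.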

[4] = Drug level in normal rhesus monkey parietal cortex assessed as standard uptake value at 96.3 MBq, iv after 0.5 mins by microPET; settings: in vivo
[5] = Drug level in normal rhesus monkey cerebellum assessed as standard uptake value at 96.3 MBq, iv after 52.5 mins by microPET; settings: in vivo, 0.875 h; procedure, shortened: as §1
[6] = Drug level in normal rhesus monkey cerebellum assessed as standard uptake value at 96.3 MBq, iv after 135 mins by microPET; settings: in vivo, 2.25 h; procedure, shortened: as §1
[7] = Drug level in normal rhesus monkey cerebellum assessed as standard uptake value at 96.3 MBq, iv after 165 mins by microPET; settings: in vivo, 2.75 h; procedure, shortened: as §1
[8] = Drug level in normal rhesus monkey white matter assessed as standard uptake value at 96.3 MBq, iv after 12 mins by microPET; settings: in vivo, 0.2 h
[9] = Drug level in normal rhesus monkey pons assessed as standard uptake value at 81.2 MBq, iv after 145 mins by microPET; settings: in vivo
[10] = Drug level in normal rhesus monkey parietal cortex assessed as standard uptake value at 81.2 MBq, iv after 47.5 mins by microPET; settings: in vivo
[11] = Drug level in normal rhesus monkey white matter assessed as standard uptake value at 81.2 MBq, iv after 32.5 mins by microPET; settings: in vivo
[12] = Drug level in normal rhesus monkey white matter assessed as standard uptake value at 81.2 MBq, iv after 57.5 mins by microPET; settings: in vivo
[13] = Drug level in normal rhesus monkey cerebellum assessed as standard uptake value at 81.2 MBq, iv after 65 mins by microPET; settings: in vivo; procedure, shortened: as §1
[14] = Drug level in normal rhesus monkey cerebellum assessed as standard uptake value at 81.2 MBq, iv after 85 mins by microPET; settings: in vivo; procedure, shortened: as §1
[15] = Drug level in normal rhesus monkey cerebellum assessed as standard uptake value at 81.2 MBq, iv after 165 mins by microPET; settings: in vivo, 2.75 h; procedure, shortened: as §1
[16] = Drug level in normal rhesus monkey frontal cortex assessed as standard uptake value at 81.2 MBq, iv after 14 mins by microPET; settings: in vivo
[17] = Drug level in normal rhesus monkey frontal cortex assessed as standard uptake value at 81.2 MBq, iv after 17.5 mins by microPET; settings: in vivo
[18] = Drug level in normal rhesus monkey cerebellum assessed as standard uptake value at 152.9 MBq, iv after 1.5 mins by microPET; settings: in vivo, 0.025 h
Procedure, shortened: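 One normal rhesus monkey received each tracer via the vena saphena, with 1 day between injections. Dynamic μPET ran 180 min for 18F tracers (5×60 s, 5×120 s, 9×300 s, 12×600 s) and 90 min for the 11C tracer (5×60 s, 5×120 s, 9×300 s, 3×600 s). Filtered back-projection reconstruction (RAMP filter) was used. Time-activity curves were drawn to give regional SUV.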

[19] = Drug level in normal rhesus monkey frontal cortex assessed as standard uptake value at 152.9 MBq, iv after 14 mins by microPET; settings: in vivo
Procedure, shortened: (§2)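 Single normal rhesus monkey; tracer given iv via the vena saphena, 1 day apart from the other tracer injections. Dynamic μPET ran 90 min (5×60 s, 5×120 s, 9×300 s, 3×600 s). Images were reconstructed by filtered back projection with a RAMP filter. Regional time-activity curves were expressed as SUV.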

[20] = Drug level in normal rhesus monkey frontal cortex assessed as standard uptake value at 152.9 MBq, iv after 27.5 mins by microPET; settings: in vivo; procedure, shortened: as §2
[21] = Drug level in normal rhesus monkey frontal cortex assessed as standard uptake value at 152.9 MBq, iv after 85 mins by microPET; settings: in vivo; procedure, shortened: as §2
[22] = Drug level in normal rhesus monkey white matter assessed as standard uptake value at 152.9 MBq, iv after 3.5 mins by microPET; settings: in vivo
[23] = Drug level in normal rhesus monkey pons assessed as standard uptake value at 152.9 MBq, iv after 8 mins by microPET; settings: in vivo
[24] = Drug level in normal rhesus monkey pons assessed as standard uptake value at 152.9 MBq, iv after 12 mins by microPET; settings: in vivo, 0.2 h
[25] = Drug level in normal rhesus monkey pons assessed as standard uptake value at 152.9 MBq, iv after 42.5 mins by microPET; settings: in vivo
[26] = Drug level in normal rhesus monkey parietal cortex assessed as standard uptake value at 152.9 MBq, iv after 2.5 mins by microPET; settings: in vivo
[27] = Drug level in normal rhesus monkey parietal cortex assessed as standard uptake value at 152.9 MBq, iv after 8 mins by microPET; settings: in vivo
[28] = Drug level in normal rhesus monkey parietal cortex assessed as standard uptake value at 152.9 MBq, iv after 27.5 mins by microPET; settings: in vivo
[29] = Drug level in normal rhesus monkey pons assessed as standard uptake value at 109.4 MBq, iv after 12.5 mins by microPET; settings: in vivo
[30] = Drug level in normal rhesus monkey frontal cortex assessed as standard uptake value at 109.4 MBq, iv after 0.875 mins by microPET; settings: in vivo, 52 s
[31] = Drug level in normal rhesus monkey frontal cortex assessed as standard uptake value at 109.4 MBq, iv after 4.5 mins by microPET; settings: in vivo, 0.075 h; procedure, shortened: as §1
[32] = Drug level in normal rhesus monkey white matter assessed as standard uptake value at 109.4 MBq, iv after 111 mins by microPET; settings: in vivo
[33] = Drug level in normal rhesus monkey thalamus assessed as standard uptake value at 109.4 MBq, iv after 47.5 mins by microPET; settings: in vivo
[34] = Drug level in normal rhesus monkey frontal cortex assessed as standard uptake value at 109.4 MBq, iv after 129 mins by microPET; settings: in vivo, 2.15 h
[35] = Drug level in normal rhesus monkey white matter assessed as standard uptake value at 109.4 MBq, iv after 1.5 mins by microPET; settings: in vivo, 0.025 h
[36] = Drug level in normal rhesus monkey white matter assessed as standard uptake value at 109.4 MBq, iv after 4.5 mins by microPET; settings: in vivo, 0.075 h
[37] = Drug level in normal rhesus monkey white matter assessed as standard uptake value at 109.4 MBq, iv after 27.5 mins by microPET; settings: in vivo
[38] = Drug level in normal rhesus monkey white matter assessed as standard uptake value at 109.4 MBq, iv after 75 mins by microPET; settings: in vivo, 1.25 h

CN(C)c1ccc2nc(-c3ccc([18F])cc3)sc2c1
SUV [1]: 2.19 | SUV [2]: 1.92 | SUV [3]: 1.63 | SUV [4]: 0.65 | SUV [5]: 1.25 | SUV [6]: 0.94 | SUV [7]: 0.79 | SUV [8]: 1.31

CNc1ccc2nc(-c3ccc([18F])cc3)sc2c1
SUV [9]: 5.067 | SUV [10]: 3.676 | SUV [11]: 3.799 | SUV [12]: 3.796 | SUV [13]: 1.88 | SUV [14]: 1.864 | SUV [15]: 1.585 | SUV [16]: 6.096 | SUV [17]: 5.789

[11CH3]Nc1ccc(-c2nc3ccc(O)cc3s2)cc1 [PITTSBURGH COMPOUND B]
SUV [18]: 0.677 | SUV [19]: 1.904 | SUV [20]: 1.215 | SUV [21]: 0.625 | SUV [22]: 1.053 | SUV [23]: 2.153 | SUV [24]: 2.117 | SUV [25]: 1.179 | SUV [26]: 1.106 | SUV [27]: 2.207 | SUV [28]: 1.221

Nc1ccc2nc(-c3ccc([18F])cc3)sc2c1
SUV [29]: 4.65 | SUV [30]: 1.73 | SUV [31]: 5.43 | SUV [32]: 3.82 | SUV [33]: 5.56 | SUV [34]: 4.06 | SUV [35]: 1.98 | SUV [36]: 2.62 | SUV [37]: 3.2 | SUV [38]: 3.63
